# Like-named read-outs stand apart in the source and are kept apart here.
# What was measured:
# [1] = system: MM.1S cells; type: in vivo
# [2] = system: MM.1S BzR cells; assay: Effect on lenalidomide or doxorubicin cytotoxicity; type: cell-based
# [3] = system: MM.1S BzR cells; assay: NSG mouse xenotransplant model with MM.1S BzR cells; type: in vivo
# Procedure, shortened: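 Mice implanted i.v. with PI-resistant MM.1S BzR cells; test compound at 50 mg/kg i.p. daily versus vehicle, from day 21 post-implant. Read-out: Kaplan–Meier survival. In a parallel cohort, mice were sacrificed on day 49 and % CD138+ cells in bone marrow biopsies was quantified (vehicle N=8, treated N=7), compared by t-test.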
# [4] = system: RPMI-8226 cells; assay: Effect on dexamethasone activity in dexamethasone resistant cells; type: cell-based; details: dexamethasone resistant RPMI-8226 cells
# [5] = target: PDIA1 (Homo sapiens, UniProt P07237); assay: Insulin reduction assay; type: biochemical
# Chain of PDIA1 (P07237 18-508): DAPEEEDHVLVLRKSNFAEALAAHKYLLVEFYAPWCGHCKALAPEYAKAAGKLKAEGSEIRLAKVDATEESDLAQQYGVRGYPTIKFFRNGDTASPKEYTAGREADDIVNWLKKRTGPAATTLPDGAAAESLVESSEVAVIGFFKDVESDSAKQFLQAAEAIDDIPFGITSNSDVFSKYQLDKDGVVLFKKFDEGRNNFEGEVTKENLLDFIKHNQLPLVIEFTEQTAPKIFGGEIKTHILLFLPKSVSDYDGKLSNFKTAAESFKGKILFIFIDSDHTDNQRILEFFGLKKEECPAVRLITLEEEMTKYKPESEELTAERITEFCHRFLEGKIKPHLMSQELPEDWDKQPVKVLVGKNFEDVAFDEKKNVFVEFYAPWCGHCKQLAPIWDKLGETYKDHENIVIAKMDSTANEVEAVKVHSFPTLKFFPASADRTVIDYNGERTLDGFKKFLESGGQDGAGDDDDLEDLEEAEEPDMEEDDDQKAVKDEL
# Procedure, shortened: (§1)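 The assay measured reductase activity of recombinant PDI family isoforms through insulin reduction, followed as insulin aggregation (turbidity) kinetic traces. A dose range of test compound was applied. IC50 values were extrapolated from 10-dose inhibition curves.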
# [6] = system: 20S proteasome; assay: Chymotrypsin-like activity of the 20S proteasome; type: biochemical
# [7] = Stability against oxidative metabolism by human liver microsomes; type: in vitro ADME
# [8] = system: MM cells; assay: Single-agent anti-MM cell viability; type: cell-based, human; details: read-out: EC50, single-agent anti-MM activity; 24 h of exposure
# Procedure, shortened: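 Myeloma cells were seeded at 3×10^4 cells/well and exposed to test compound alone. Viability was read by CellTiter-Glo luminescence (470 nm, 1-s integration), and EC50 was derived from dose–response curves.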
# [9] = system: normal cells; assay: PI sensitization in normal cells; type: cell-based; details: PBMCs, WBCs, MRC-5, Wi-38, HFF, MEF; Btz and Crflz
# Procedure, shortened: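 Normal human PBMCs, lymphocytes, lung (MRC-5, Wi-38) and foreskin (HFF) fibroblasts, and mouse MEF fibroblasts were seeded at 3×10^4 cells/well. Cells received 8-dose Btz or Crflz curves with or without 5 µM test compound. Viability was measured by CellTiter-Glo luminescence. Fold change = PI EC50 without / EC50 with test compound; >1 denotes sensitization, <1 protection.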
# [10] = system: MM.1S BzR cells; assay: Btz re-sensitization of PI-resistant MM cells; type: cell-based; details: screening hit, low micromolar E61
# [11] = system: PDIA3; assay: Insulin reduction assay; type: biochemical
# Procedure, shortened: as §1
# [12] = mouse, in vivo
# [13] = system: PDIA6; assay: Insulin reduction assay; type: biochemical
# Procedure, shortened: as §1
# [14] = system: PDIA4; assay: Insulin reduction assay; type: biochemical
# Procedure, shortened: as §1
# [15] = system: Vk*MYC transgenic mice; assay: Vk*MYC transgenic mouse model of MM; type: in vivo; details: 2 mg/kg i.p. days 1, 3, 5 of each week for 2 weeks; three mice; P=0.0135
# [16] = system: TXNDC5; assay: Insulin reduction assay; type: biochemical
# Procedure, shortened: as §1
# [17] = Pharmacokinetics in CD-1 mice; type: in vivo, mouse
# Procedure, shortened: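 CD-1 mice received a single dose of test compound, either i.v. at 2 mg/kg or p.o. at 5 mg/kg. Plasma drug concentrations were followed over 24 h by an optimized LC-MS method. Oral bioavailability and terminal half-life were derived from these plasma profiles.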
# [18] = Stability in serum, simulated gastric and intestinal fluids; type: in vitro ADME
# [19] = system: MM cells; assay: PI sensitization of MM cell lines; type: cell-based, human
# [20] = E64FC26 2 mg/kg i.p. 3 days/week, N=9
compound,measurement,setting,value
"CC(C)C[C@H](NC(=O)[C@H](Cc1ccccc1)NC(=O)c1cnccn1)B(O)O [Btz, bortezomib, reference compound]",increase in median survival over vehicle,"[1]; Btz 0.25 mg/kg i.p. 2 days/week, E64FC26 2 mg/kg i.p. 3 days/week, N=8",6 days
"CCCCCCCCOC(=O)/C=C/c1ccc(O)c(O)c1 [E61, n-octyl caffeate]",effect on lenalidomide or doxorubicin cytotoxicity,[2],did not affect
same,number of CD138+ MM cells in bone marrow,"[3]; 50 mg/kg i.p. daily, sacrificed on day 49, P=0.007",significant reduction
same,treated mice that never reached the survival endpoint,[3]; 50 mg/kg/day i.p.,4 of the 11
same,median survival,"[3]; 50 mg/kg/day i.p., continuous dosing, vehicle 51 days",62 days
same,prolongation of median survival,"[3]; 50 mg/kg/day i.p., continuous dosing, vs vehicle, N=11",11 days
same,"tolerability (overt signs of distress, body weight)","[3]; continuous dosing for 40+ days, 50 mg/kg/day i.p.",well tolerated
same,effect on dexamethasone activity,[4],no effect
same,"IC50 in vitro (PDI assay, qualitative)",[5],high micromolar
same,inhibition of chymotrypsin-like activity of the 20S proteasome,[6],did not inhibit
same,calculated intrinsic clearance in human liver microsomes,[7],97.6 ± 6.0 µL/min/mg
same,EC50,[8],18.3 µM
same,enhancement of the cytotoxic effects of PIs in normal cells,[9],failed to enhance
same,enhancement of Btz cytotoxicity,[10],> 6 fold
CCCCCCCC/C=C1\C=C(C(F)(F)F)c2cc(O)c(O)cc21 [E64FC26],inhibition of PDIA3 (qualitative),[11],inhibited
same,blood serum chemistry markers (toxicology),[12],mild thrombocytopenia and neutropenia
same,inhibition of PDIA6 (qualitative),[13],inhibited
same,inhibition of PDIA4 (qualitative),[14],inhibited
same,potency relative to E61 as inhibitor of PDI activity in vitro,[5],> 50 times
same,IC50,"[5]; read-out: IC50 against PDIA1, insulin reduction assay",1.9 ± 0.1 µM
same,average decrease in serum M-protein,[15],33 ± 7.9%
same,calculated intrinsic clearance in human liver microsomes,[7],6.22 ± 0.98 µL/min/mg
same,inhibition of TXNDC5 (qualitative),[16],inhibited
same,oral bioavailabilty,"[17]; p.o. 5 mg/kg, i.v. 2 mg/kg",34%
same,Cmax,"[17]; read-out: maximum concentration (Cmax), single oral dose of 5 mg/kg, plasma",~400 nM
same,terminal half-life,[17]; single oral dose of 5 mg/kg,9.5 h
same,EC50,[8],0.59 µM
same,"stability in serum, simulated gastric and intestinal fluids, and human liver microsomes compared to E61",[18],increased stability
same,increase in median survival over vehicle,[1]; [20],2 weeks
same,increase in median survival over vehicle (percent),[1]; [20],40%
same,mice alive on day 36,"[1]; E64FC26 2 mg/kg i.p. 3 days/week, vehicle 0% (0/9)",100%
same,overt toxicity or body weight fluctuations,"[1]; mouse, in vivo",No overt toxicity or body weight fluctuations
same,potency relative to E61 in cellular models of PI sensitization,[19],> 10 times
same,concentrations highly synergistic with PIs,"[19]; MM.1S BzR and U266 BzR cells, Btz",≥ 200 nM
same,average increase in PI sensitivity,[19]; cells treated with empirically determined EC10–20 of the PDI inhibitor,6–7 fold
"O=C(O)/C=C/c1ccc(O)c(O)c1 [caffeic acid, reference compound]",PDI reductase activity in vitro (qualitative),[5],no activity
same,enhancement of the sensitivity of MM cells to PIs (qualitative),[19],failed to enhance
PACMA 31 [reference compound],inhibition of PDIA3 (qualitative),[11],failed to inhibit
same,inhibition of PDIA6 (qualitative),[13],inhibited
same,inhibition of PDIA4 (qualitative),[14],inhibited
same,inhibition of TXNDC5 (qualitative),[16],inhibited
